Measurements collected from several papers.
Compare with care: the assays were run in different laboratories.
PPO3: PPO3 (Agaricus bisporus, UniProt C7FF04)
OPRK1: Kappa-type opioid receptor (OPRK1, Homo sapiens, UniProt P41145)
HTR2A: 5-hydroxytryptamine receptor 2A (HTR2A, Homo sapiens, UniProt P28223)

SMILES	target	effect on	action	technique	concentration	inhibition [%]
COc1cc(/C=C/C(=O)O)ccc1OCc1cn(CC(=O)Nc2ccccc2)nn1	PPO3	enzyme activity	inhibitor		40 µM	10.4
CN1CCC[C@H]1c1cccnc1	OPRK1	ligand displacement			50 µM	-10.9
COc1cc2c3c(c1OC)-c1c(OC)ccc(Cl)c1CC3N(C)CC2 (racemic)	HTR2A	ligand displacement		radioligand	10 µM	70
CC(C)CC(=O)OC[C@H]1O[C@@](C#N)(c2ccc3c(N)ncnn23)[C@H](O)[C@@H]1O	HTR2A	cell-free assay			20 µM	5
COc1cc2c3c(c1OC)-c1c(OC)ccc(O)c1CC3N(C)CC2 (stereo not drawn)	HTR2A	ligand displacement		radioligand	10 µM	36
COc1cc(/C=C/C(=O)O)ccc1OCc1cn(CC(=O)Nc2ccc([N+](=O)[O-])cc2C)nn1	PPO3	enzyme activity	inhibitor		40 µM	44.9
COc1cc2c3c(c1OC)-c1c(cccc1OC)CC3N(C)CC2 (racemic)	HTR2A	ligand displacement		radioligand	10 µM	42
COc1cc(/C=C/C(=O)O)ccc1OCc1cn(CC(=O)Nc2ccc(Cl)cc2Cl)nn1	PPO3	enzyme activity	inhibitor		40 µM	7.73
c1cncc([C@@H]2CCCN2)c1	OPRK1	ligand displacement			50 µM	-6.74
COc1cc2c(cc1OC)-c1c(OC)c(OC)cc3c1[C@H](C2)N(C)CC3 (racemic)	HTR2A	ligand displacement		radioligand	10 µM	34
COc1cc(/C=C/C(=O)O)ccc1OCc1cn(CC(=O)Nc2ccccc2Cl)nn1	PPO3	enzyme activity	inhibitor		40 µM	16.2
CC[C@H](C)[C@@H](C(=O)N1CCC[C@H]1c1nccs1)N(C)C(=O)[C@H](CC(C)C)N(C)C(=O)[C@H](Cc1ccc(OC)cc1)N(C)C(=O)/C=C(\C)OC	Cannabinoid receptor 1 (CNR1, Homo sapiens, UniProt P21554)	β-arrestin recruitment	antagonist		20 µM	53
